In ChEMBL document CHEMBL2093137, “WHO-TDR NTD Screening”:
Converted amounts (≈) assume the structure as drawn.

Columns and labels:
Trypanosoma cruzi = experiment: WHO-TDR: Chagas disease; assay type: functional, organism-based, Homo sapiens; settings: MRC5
Summary of the method: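 Following previously published standard procedures, with a reference drug as positive control, a whole-organism assay was run on Trypanosoma cruzi Tulahuen CL2 beta-galactosidase strain amastigotes inside MRC-5SV2 human lung fibroblast host cells. The 10,000 compounds tested formed a diverse Life Chemicals library filtered for drug-likeness and reactive groups. Results are expressed as IC50 for antiparasitic potency.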

Brugia malayi = experiment: WHO-TDR: Lymphatic Filariasis; assay type: functional; design: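 tested at 10 µM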
Summary of the method: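 In a whole-organism assay, Brugia malayi microfilariae were screened against a diverse Life Chemicals library that had been filtered for drug-likeness and reactive groups. That library comprised 10,000 compounds. Activity is expressed as percent inhibition and as IC50.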

Onchocerca ochengi = experiment: WHO-TDR: Onchocerciasis; assay type: functional; design: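 at 12.5 µM on microfilariae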
Summary of the method: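 Microfilariae of Onchocerca ochengi or Onchocerca lienalis, animal pathogens standing in for the human parasite, were exposed to compounds in a whole-organism screen. The compounds came from a 10,000-compound diverse Life Chemicals library filtered for drug-likeness and reactive groups. Results are expressed as percent inhibition and IC50.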

[1] = WHO-TDR: Cytotoxicity; assay type: toxicity, cell-based; settings: human, MRC5 cells
Leishmania infantum = experiment: WHO-TDR: Leishmaniasis; assay type: functional, organism-based, Mus musculus; settings: Macrophage
Summary of the method: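 The screened collection came from Life Chemicals: 10,000 diverse compounds selected after filtering for drug-likeness and reactive groups. Each was tested in a whole-organism assay against Leishmania infantum MHOM/MA(BE)/67 amastigotes inside murine peritoneal macrophages, using previously published standard procedures and a reference drug as positive control. Results are IC50 values for antiparasitic potency.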

[2] = tested on: Trypanosoma brucei brucei; experiment: WHO-TDR: Human African Trypanosomiasis (HAT); assay type: functional, organism-based; settings: Squib-427
Summary of the method: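 Screening used a 10,000-compound diverse library supplied by Life Chemicals and filtered for drug-likeness and reactive groups. Whole bloodstream-form parasites of Trypanosoma brucei Squib 427 strain were assayed according to previously published standard procedures, with reference drugs as positive controls. The reported measure is IC50, reflecting antiparasitic potency.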

Plasmodium falciparum K1 = experiment: WHO-TDR: Malaria; assay type: functional, organism-based, Homo sapiens; settings: Erythrocyte
Summary of the method: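 This whole-organism screen covered 10,000 drug-likeness-filtered and reactive-group-filtered compounds from Life Chemicals. The target was the Plasmodium falciparum K1 strain in human red blood cells, and the readout was antiplasmodial IC50.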

Schistosoma mansoni = experiment: WHO-TDR: Schistosomiasis; assay type: functional; design: concentration or dose not given beside the values
Summary of the method: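 In this whole-organism assay, larval and/or adult worms of Schistosoma mansoni (Puerto Rican strain) were exposed to compounds from a diverse Life Chemicals library of 10,000 members. A reference drug served as positive control. Activity is stated as percent inhibition and IC50.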

IC50 (Leishmania infantum)	IC50 [2]	IC50 (Plasmodium falciparum K1)	Structure (SMILES)	IC50 (Trypanosoma cruzi)	% Inhibition (Brugia malayi)	% Inhibition (Onchocerca ochengi)	IC50 [1]	% Inhibition (Schistosoma mansoni)
> 13.9 µg/mL	4.13 µg/mL (≈ 8.93 µM)	12.7 µg/mL (≈ 27.5 µM)	O=C(Nc1nc(-c2ccccn2)cs1)C1CCN(S(=O)(=O)c2ccc(Cl)cc2)CC1	4.3 µg/mL (≈ 9.28 µM)	0%	100%	> 13.9 µg/mL	0%
> 13.2 µg/mL	> 13.2 µg/mL	> 13.2 µg/mL	Cc1ccc(S(=O)(=O)N2CCC(C(=O)Nc3c(C(N)=O)oc4ccccc34)CC2)cc1	> 13.2 µg/mL	0%	100%	> 13.2 µg/mL	0%
> 14.2 µg/mL	4.56 µg/mL (≈ 10.4 µM)	1.35 µg/mL (≈ 3.08 µM)	O=C(c1ccc2c(c1)OCCO2)N(CCCn1ccnc1)c1nc2c(F)cccc2s1	3.6 µg/mL (≈ 8.22 µM)	0%	100%	6.23 µg/mL (≈ 14.2 µM)	0%
> 14.4 µg/mL	4.62 µg/mL (≈ 10.4 µM)	2.13 µg/mL (≈ 4.8 µM)	O=C(CSc1ccc(F)cc1)N(CCCn1ccnc1)c1nc2c(F)cccc2s1	5.11 µg/mL (≈ 11.5 µM)	0%	100%	> 14.4 µg/mL	0%
> 13.6 µg/mL	> 13.6 µg/mL	0.619 µg/mL (≈ 1.48 µM)	Cc1cccc2sc(N(CCCn3ccnc3)C(=O)c3ccc(Cl)s3)nc12	1.22 µg/mL (≈ 2.93 µM)	0%	100%	5.04 µg/mL (≈ 12.1 µM)	0%
> 13.5 µg/mL	4.31 µg/mL (≈ 10.4 µM)	0.573 µg/mL (≈ 1.39 µM)	CCOc1cccc2sc(N(CCCn3ccnc3)C(=O)c3cccs3)nc12	4.08 µg/mL (≈ 9.88 µM)	0%	100%	5.87 µg/mL (≈ 14.2 µM)	0%
> 13 µg/mL	4.17 µg/mL (≈ 10.5 µM)	0.745 µg/mL (≈ 1.87 µM)	O=C(c1cccc(F)c1)N(CCCn1ccnc1)c1nc2ccc(F)cc2s1	3.32 µg/mL (≈ 8.33 µM)	0%	100%	> 13 µg/mL	0%
4.46 µg/mL (≈ 10.5 µM)	1 µg/mL (≈ 2.37 µM)	0.163 µg/mL (≈ 0.386 µM)	CCc1ccc2nc(N(CCCn3ccnc3)C(=O)/C=C/c3cccs3)sc2c1	0.399 µg/mL (≈ 0.944 µM)	0%	100%	3.5 µg/mL (≈ 8.28 µM)	0%
4.71 µg/mL (≈ 10.5 µM)	4.71 µg/mL (≈ 10.5 µM)	0.363 µg/mL (≈ 0.809 µM)	CCc1ccc2nc(N(CCCn3ccnc3)C(=O)C3COc4ccccc4O3)sc2c1 (stereo not given)	1.22 µg/mL (≈ 2.73 µM)	0%	100%	4.4 µg/mL (≈ 9.81 µM)	0%
> 13.2 µg/mL	4.23 µg/mL (≈ 10.5 µM)	0.793 µg/mL (≈ 1.96 µM)	O=C(c1cccs1)N(CCCn1ccnc1)c1nc2c(F)cc(F)cc2s1	4.01 µg/mL (≈ 9.91 µM)	0%	100%	8.75 µg/mL (≈ 21.6 µM)	0%
> 12.7 µg/mL	4.08 µg/mL (≈ 10.5 µM)	0.533 µg/mL (≈ 1.37 µM)	O=C(c1ccco1)N(CCCn1ccnc1)c1nc2c(F)cc(F)cc2s1	3.97 µg/mL (≈ 10.2 µM)	0%	100%	7.77 µg/mL (≈ 20 µM)	0%
9.34 µg/mL (≈ 22.2 µM)	4.44 µg/mL (≈ 10.6 µM)	2.34 µg/mL (≈ 5.56 µM)	Cc1ccc(C)c2sc(N(CCCn3ccnc3)C(=O)COc3ccccc3)nc12	1.14 µg/mL (≈ 2.71 µM)	0%	100%	5.31 µg/mL (≈ 12.6 µM)	0%
4.46 µg/mL (≈ 10.6 µM)	3.98 µg/mL (≈ 9.41 µM)	3.4 µg/mL (≈ 8.04 µM)	Cc1ccc(C)c2sc(N(CCCn3ccnc3)C(=O)Cc3ccc(F)cc3)nc12	0.495 µg/mL (≈ 1.17 µM)	0%	100%	3.26 µg/mL (≈ 7.73 µM)	0%
> 14.7 µg/mL	4.75 µg/mL (≈ 10.5 µM)	3.16 µg/mL (≈ 6.98 µM)	COc1ccc(OC)c2sc(N(CCCn3ccnc3)C(=O)COc3ccccc3)nc12	4.77 µg/mL (≈ 10.5 µM)	0%	100%	4.9 µg/mL (≈ 10.8 µM)	0%
> 13.7 µg/mL	3.3 µg/mL (≈ 7.85 µM)	0.615 µg/mL (≈ 1.46 µM)	COc1ccc(C)c2sc(N(CCCn3ccnc3)C(=O)Cc3ccccc3)nc12	0.644 µg/mL (≈ 1.53 µM)	0%	100%	4.07 µg/mL (≈ 9.68 µM)	0%
4.73 µg/mL (≈ 10.5 µM)	1.34 µg/mL (≈ 2.97 µM)	1.28 µg/mL (≈ 2.85 µM)	COc1cccc(C(=O)N(CCCn2ccnc2)c2nc3c(C)c(C)ccc3s2)c1OC	0.648 µg/mL (≈ 1.44 µM)	0%	100%	3.15 µg/mL (≈ 6.99 µM)	0%
> 14.4 µg/mL	4.67 µg/mL (≈ 10.5 µM)	3.63 µg/mL (≈ 8.15 µM)	COc1ccc(Cl)c2sc(N(CCCn3ccnc3)C(=O)c3cccc(F)c3)nc12	3.68 µg/mL (≈ 8.27 µM)	0%	100%	4.08 µg/mL (≈ 9.16 µM)	0%
> 10.7 µg/mL	> 10.7 µg/mL	> 10.7 µg/mL	O=C(CS(=O)(=O)Cc1ccccc1)Nc1cc(Cl)cc(Cl)c1	> 10.7 µg/mL	0%	100%	> 10.7 µg/mL	0%
> 14.4 µg/mL	> 14.4 µg/mL	> 14.4 µg/mL	CCOC(=O)Cn1/c(=N\C(=O)CCCS(=O)(=O)Cc2ccccc2)sc2cc(F)ccc21	> 14.4 µg/mL	0%	100%	> 14.4 µg/mL	0%
> 16.5 µg/mL	5.34 µg/mL (≈ 9.71 µM)	13.4 µg/mL (≈ 24.4 µM)	CCc1nnc(NS(=O)(=O)c2ccc(NC(=O)c3ccc(S(=O)(=O)N4CCCCC4C)cc3)cc2)s1 (stereo not given)	> 16.5 µg/mL	0%	100%	> 16.5 µg/mL	0%
3.49 µg/mL (≈ 9.71 µM)	3.49 µg/mL (≈ 9.71 µM)	> 10.8 µg/mL	O=C(Nc1nnc(CCSc2ccccc2)o1)c1ccc(Cl)cc1	3.77 µg/mL (≈ 10.5 µM)	0%	100%	3.41 µg/mL (≈ 9.49 µM)	0%
> 13.7 µg/mL	> 13.7 µg/mL	6.65 µg/mL (≈ 14.6 µM)	CCOC(=O)N1CCc2nc(NC(=O)CCCS(=O)(=O)c3ccc(F)cc3)sc2C1	> 13.7 µg/mL	0%	100%	> 13.7 µg/mL	0%
> 13.4 µg/mL	> 13.4 µg/mL	> 13.4 µg/mL	CCc1nnc(NS(=O)(=O)c2ccc(NC(=O)c3nc4ccccc4s3)cc2)s1	> 13.4 µg/mL	0%	100%	> 13.4 µg/mL	0%
> 10.7 µg/mL	0.337 µg/mL (≈ 0.948 µM)	10.7 µg/mL (≈ 30 µM)	C=CCn1c(Sc2nc3ccccc3o2)nc2c1c(=O)[nH]c(=O)n2C	4.04 µg/mL (≈ 11.4 µM)	20%	0%	> 10.7 µg/mL	0%
> 11.3 µg/mL	0.099 µg/mL (≈ 0.262 µM)	6.29 µg/mL (≈ 16.7 µM)	C/C=C/Cn1c(=O)c2c(nc3n(C(C)c4ccccc4)c(C)cn23)n(C)c1=O (stereo not given)	3.82 µg/mL (≈ 10.1 µM)	20%	0%	> 11.3 µg/mL	0%
4.25 µg/mL (≈ 9.71 µM)	3.81 µg/mL (≈ 8.7 µM)	2.97 µg/mL (≈ 6.79 µM)	Cc1c(Cl)cccc1-n1c(-c2ccc(F)cc2)cn2c3c(=O)n(C)c(=O)n(C)c3nc12	> 13.1 µg/mL	20%	100%	6.43 µg/mL (≈ 14.7 µM)	0%
> 16.2 µg/mL	5.19 µg/mL (≈ 12.4 µM)	1.27 µg/mL (≈ 3.04 µM)	Cc1ccc(S(=O)(=O)N(CC(O)CNCc2ccco2)c2ccc(F)cc2)cc1 (stereo not given)	5.67 µg/mL (≈ 13.5 µM)	0%	100%	> 16.2 µg/mL	0%
> 11.3 µg/mL	9.55 µg/mL (≈ 25.3 µM)	> 11.3 µg/mL	Cc1ccc(S(=O)(=O)N(C)CC(O)COc2c(C)cc(C)cc2C)cc1 (stereo not given)	3.81 µg/mL (≈ 10.1 µM)	0%	100%	> 11.3 µg/mL	0%
> 5.73 µg/mL	> 5.73 µg/mL	> 5.73 µg/mL	O=C1C=CC(=O)N1c1ccccc1F	3.28 µg/mL (≈ 17.2 µM)	20%	100%	1.81 µg/mL (≈ 9.48 µM)	0%
> 12.5 µg/mL	3.86 µg/mL (≈ 10.2 µM)	0.45 µg/mL (≈ 1.18 µM)	Cc1ccc(C)c2sc(N(CCCn3ccnc3)C(=O)c3ccco3)nc12	1.49 µg/mL (≈ 3.92 µM)	0%	100%	3.53 µg/mL (≈ 9.28 µM)	0%
